Measured values taken from ChEMBL document CHEMBL5608261, “Pharmacophore Establishment and Optimization of Saturated 1,6-Naphthyridine-Fused Quinazolinones that Inhibit Meningoencephalitis-Causing Naegleria fowleri” (J Med Chem, 2024).
≈ marks a conversion by molar mass, not a printed value.

Legend:
SH-SY5Y = assay: (§1) Cytotoxicity against human SH-SY5Y cells assessed as reduction in cell viability incubated for 72 hrs by CellTiter-Glo assay; assay type: toxicity, cell-based; details: sh-sy5y, 72 h
Method in brief: (§2)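 SH-SY5Y cells at 2000 per well attached overnight at 37 °C. Compound from 20 mM DMSO stocks was added in triplicate as a dose series starting at 20 μM, with doxorubicin as positive control.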

[1] = Selectivity index, ratio of CC50 for cytotoxicity against human SH-SY5Y cells to EC50 for anti-amoebic activity against Naegleria fowleri Nf69 (ATCC 30215) assessed as inhibition of amoeba growth; assay type: toxicity, cell-based; details: for selectivity ratio: SH-SY5Y cells, read-out: Ratio CC50/EC50
Naegleria fowleri [2] = assay: Anti-ameobic activity against Naegleria fowleri Nf69 (ATCC 30215) trophozoites assessed as inhibition of amoeba growth incubated for 48 hrs by CellTiter-Glo assay; assay type: functional, organism-based
Method in brief: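 Axenic Nf69 trophozoites were seeded at 1 × 10^4 cells/mL in Nelson's complete medium with 10% heat-inactivated FBS. Compound was added at 20 to 0.375 μM (lower ranges for very potent compounds), with vehicle controls, for 48 h at 37 °C and 5% CO2. CellTiter-Glo luminescence gave % growth inhibition versus controls, and triplicate means were fitted to dose–response curves for EC50.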

[3] = Kinetic solubility of compound at pH 7.4 incubated for 24 hrs by HPLC analysis; assay type: physicochemical; details: buffer; for solubility kinetic at 24 h: pH 7.4, read-out: Kinetic_solubility; for Kinetic_solubility: pH 7.4, 24 h
[4] = Metabolic stability in CD-1 mouse liver microsomes assessed as half-life incubated for 60 mins by LC-MS/MS analysis; assay type: ADME, Microsome; details: 1 h
Method in brief: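 Half-life measured in CD-1 mouse liver microsomes with NADPH over a 60 min exposure.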

[5] = as §1; assay type: toxicity, cell-based; details: SH-SY5Y cells; method in brief: as §2
Naegleria fowleri [6] = assay: Anti-ameobic activity against Naegleria fowleri TY (ATCC 30107) trophozoites assessed as inhibition of amoeba growth incubated for 48 hrs by CellTiter-Glo assay; assay type: functional, organism-based
Method in brief: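 TY strain (ATCC 30107) trophozoites, seeded at 1 × 10^4 cells/mL, were exposed 48 h (37 °C, 5% CO2) to vehicle or compound, with concentrations initially 20 to 0.375 μM. CellTiter-Glo luminescence gave % growth inhibition versus controls. EC50 was fit from triplicate runs (n = 3, ± SEM).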

[7] = Metabolic stability in human liver microsomes assessed as half-life; assay type: ADME, Microsome
[8] = Protein binding in CD-1 mouse plasma assessed as free fraction incubated for 4 hrs by equilibrium dialysis based LC-MS/MS analysis; assay type: ADME, cell-free
[9] = Protein binding in CD-1 mouse plasma incubated for 4 hrs by equilibrium dialysis based LC-MS/MS analysis; assay type: ADME, cell-free; details: CD-1, mouse, read-out: PPB (converted)
[10] = Stability in CD-1 mouse plasma assessed as half-life measured upto 120 mins by LC-MS analysis; assay type: ADME, cell-free; details: 2 h
Naegleria fowleri [11] = assay: Anti-ameobic activity against Naegleria fowleri Nf69 (ATCC 30215) trophozoites infected in female CD-1 mouse model assessed as survival rate at 5 mg/kg, ip pre-infected for 48 hrs from day 0 followed by once daily compound administration from day 2 to day 6 and measured on day 14 post-infection relative to control; assay type: functional; details: 312 h, time 13 day
Method in brief: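 Female CD-1 mice (n = 6/group) were infected intranasally with Nf69 trophozoites on day 0. After a 48 h establishment period, they received IP dosing at 5 mg/kg once daily for 5 days, alongside a vehicle-only infected control group. Survival was followed for 14 days with Kaplan–Meier analysis. Survivor brain tissue was cultured for amoeba, and survival counted only mice whose brains were free of amoeba.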

[12] = Naegleria fowleri, Nf69 (ATCC 30215), 48 h

Row | Compound | solubility kinetic at 24 h [3] [µM] | t1/2 [4] [min] | CC50 (SH-SY5Y) [nM] | selectivity ratio [1] | EC50 (Naegleria fowleri [2]; [12]) [nM] | EC50 (Naegleria fowleri [2]) [nM] | further results
1 | CN1CCC[C@@H]2c3nc4ccc(Cl)cc4c(=O)n3CC[C@H]21 (racemic) | 187 (≈ 56.8 µg/mL) | 18.5 |  |  |  | 1000 | CC50 at 72 h [5]: > 20000 nM; Ratio CC50/EC50 [1]: > 20
2 | COc1cc2nc3n(c(=O)c2cc1Cl)CC[C@@H]1[C@@H]3CCCN1CC1CCC1 (racemic) | 4.6 (≈ 1.78 µg/mL) | 3.8 | 640 | 42.7 | 15 |  | 
3 | O=c1c2cc(Cl)c(Cl)cc2nc2n1CC[C@@H]1[C@@H]2CCCN1CC1CC1 (racemic) |  | 18.3 | 4800 | 2400 | 2 |  | 
4 | CN1CCC[C@@H]2c3nc4cc(Cl)c(Cl)cc4c(=O)n3CC[C@H]21 (racemic) | 138 (≈ 46.7 µg/mL) |  |  | > 100 |  | 200 | CC50 at 72 h [5]: > 20000 nM
5 | CN1CCC[C@@H]2c3nc4ccc(Cl)cc4c(=O)n3CC[C@H]21 |  | 11.5 | > 20000 |  |  | 280 | Ratio CC50/EC50 [1]: > 71.4; Kinetic_solubility ([3]; 24 h): 129 µM
6 | CN1CCC[C@@H]2c3nc4cc(Cl)c(Cl)cc4c(=O)n3CC[C@H]21 |  | 6.1 | 7800 |  |  | 86 | Ratio CC50/EC50 [1]: 90.7; Kinetic_solubility ([3]; 24 h): 98.2 µM
7 | CC(C)OCCN1CCC[C@@H]2c3nc4cc(Cl)c(Cl)cc4c(=O)n3CC[C@H]21 (racemic) |  | 9.8 | > 20000 |  | 0.4 |  | 
8 | CN1CCC[C@@H]2c3nc4ccc(C(F)(F)F)cc4c(=O)n3CC[C@H]21 |  | 10.9 |  |  |  | 250 | Ratio CC50/EC50 [1]: > 80; Kinetic_solubility ([3]; 24 h): 109 µM
9 | O=c1c2cc(Cl)c(Cl)cc2nc2n1CC[C@@H]1[C@@H]2CCCN1CC1COC1 (racemic) |  | 109 | > 20000 | > 33000 | 6 |  | Kinetic_solubility [3]: 40 µM
10 | CC(C)CN1CCC[C@@H]2c3nc4cc(Cl)c(Cl)cc4c(=O)n3CC[C@H]21 (racemic) |  | 19.7 | > 20000 |  | 7 |  | 
11 | CN1CCC[C@@H]2c3nc4ccc(C(F)(F)F)cc4c(=O)n3CC[C@H]21 (racemic) | 159 (≈ 53.6 µg/mL) | 21.2 |  |  |  | 1100 | CC50 at 72 h [5]: > 20000 nM; Ratio CC50/EC50 [1]: > 18.2
12 | O=c1c2cc(Cl)c(Cl)cc2nc2n1CC[C@@H]1[C@@H]2CCCN1CCO (racemic) |  | 83.1 | > 20000 |  | 20 |  | Kinetic_solubility [3]: < 10 µM
13 | COc1cc2nc3n(c(=O)c2cc1Cl)CC[C@@H]1[C@@H]3CCCN1CCN1CCOCC1 (racemic) | 43.1 (≈ 18.7 µg/mL) | 29.8 | > 20000 | > 38.5 | 520 |  | 
14 | COc1cc2nc3n(c(=O)c2cc1Cl)CC[C@@H]1[C@@H]3CCCN1CCN1CCCC1 (racemic) | 172 (≈ 71.7 µg/mL) | > 145 | > 20000 | > 27 | 740 |  | 
15 | C[C@@H]1[C@H](O)[C@@H](C)/C=C/C=C/C=C/C=C/C=C/C=C/C=C/[C@H](O[C@@H]2O[C@H](C)[C@@H](O)[C@H](N)[C@@H]2O)C[C@@H]2O[C@](O)(C[C@@H](O)C[C@@H](O)[C@H](O)CC[C@@H](O)C[C@@H](O)CC(=O)O[C@H]1C)C[C@H](O)[C@H]2C(=O)O [AMPHOTERICIN B] |  |  |  |  |  |  | survival at 5 mg/kg (Naegleria fowleri [11]): 17%

Second part, led by results:

Row | solubility kinetic at 24 h [3] [µM] | t1/2 [4] [min] | Compound | CC50 (SH-SY5Y) [nM] | selectivity ratio [1] | EC50 (Naegleria fowleri [2]; [12]) [nM] | EC50 (Naegleria fowleri [2]) [nM] | further results
16 | 76.1 (≈ 28.5 µg/mL) | 12.6 | COc1cc2nc3n(c(=O)c2cc1Cl)CC[C@@H]1[C@@H]3CCCN1CC1CC1 (racemic) | 1000 | 43.5 | 23 |  | 
17 | 2.6 (≈ 0.977 µg/mL) |  | COc1cc2nc3n(c(=O)c2cc1Cl)CC[C@H]1[C@H]3CCCN1CC(C)C | 1000 | 38 | 27 |  | 
18 | 29.1 (≈ 11.3 µg/mL) | 75.6 | COc1cc2nc3n(c(=O)c2cc1Cl)CC[C@@H]1[C@@H]3CCCN1CC1COC1 | > 20000 |  |  | 490 | Ratio CC50/EC50 [1]: > 40.8; EC50 (Naegleria fowleri [6]): 470 nM; t1/2 [7]: 80.3 min; fraction unbound at 4 h [8]: 0.26; fraction unbound at 4 h [9]: 0.26; t1/2 [10]: > 289 min
19 |  | 17 | COCCN1CCC[C@@H]2c3nc4cc(Cl)c(Cl)cc4c(=O)n3CC[C@H]21 (racemic) | 10000 | 435 | 23 |  | 
20 |  | 67.2 | O=c1c2cc(Cl)c(Cl)cc2nc2n1CC[C@@H]1[C@@H]2CCCN1CC1CCOCC1 (racemic) | > 20000 |  | 7 |  | 
21 | 65.7 (≈ 26.7 µg/mL) | 3.1 | COc1cc2nc3n(c(=O)c2cc1Cl)CC[C@@H]1[C@@H]3CCCN1CCOC(C)C (racemic) | 2500 | 22.7 | 110 |  | 
22 |  | > 145 | COc1cc2nc3n(c(=O)c2cc1Cl)CC[C@@H]1[C@@H]3CCCN1CC1COC1 (racemic) | 5000 |  |  | 29 | Ratio CC50/EC50 [1]: 172; Kinetic_solubility ([3]; 24 h): 198 µM
23 | 136 (≈ 51.7 µg/mL) | 104.6 | COc1cc2nc3n(c(=O)c2cc1C#N)CC[C@@H]1[C@@H]3CCCN1CC1COC1 (racemic) | > 20000 | > 167 | 120 |  | 
24 | 3.8 (≈ 1.56 µg/mL) |  | COc1cc2nc3n(c(=O)c2cc1Cl)CC[C@@H]1[C@@H]3CCCN1Cc1cccnc1 (racemic) | > 20000 | > 167 | 120 |  | 
25 |  | 75.2 | O=c1c2cc(Cl)c(Cl)cc2nc2n1CC[C@@H]1[C@@H]2CCCN1CCN1CCOCC1 (racemic) | > 20000 |  | 11 |  | Kinetic_solubility [3]: 206 µM
